Test results taken from ChEMBL document CHEMBL3580635, “9-Hydroxycanthin-6-one, a β-Carboline Alkaloid from Eurycoma longifolia, Is the First Wnt Signal Inhibitor through Activation of Glycogen Synthase Kinase 3β without Depending on Casein Kinase 1α” (J Nat Prod, 2015).
Each block holds one compound with its values, some of them ahead of it. Calls of active or inactive are those of the source. No cut-off for these calls is given here.

Columns and labels:
HCT-116 = test: Cytotoxicity against Wnt-dependent human HCT116 cells assessed as cell viability after 24 hrs by fluorescence assay; type: functional, cell-based; conditions: HCT-116, 24 h
HEK-293T = test: Cytotoxicity against HEK293T cells assessed as cell viability after 24 hrs by fluorescence assay; type: cell-based; conditions: Homo sapiens
[1] = target: T1, Glycogen synthase kinase-3 beta (Homo sapiens, UniProt P49841); test: Activation of GSK-3beta in HEK293 cells assessed as suppression of TCF/beta-catenin transcriptional activity after 24 hrs by SuperTOPFlash reporter gene assay; type: cell-based
Method in brief: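 STF/293 cells (293 cells stably carrying SuperTOPFlash, seven LEF/TCF sites) seeded 3 × 10^4/well; 24 h later given compound plus LiCl (final 15 mM) for 24 h. Cells lysed and firefly luciferase read, compared with no-compound control. DMSO final below 0.1%. At least triplicate; mean ± SE, n = 3.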

[2] = Cytotoxicity against Wnt-dependent human DLD1 cells assessed as cell viability after 24 hrs by fluorescence assay; type: functional, cell-based; conditions: DLD-1, 24 h
SW480 [3] = test: Cytotoxicity against Wnt-dependent human SW480 cells assessed as cell viability after 24 hrs by fluorescence assay; conditions: SW480, 24 h
RKO = test: Cytotoxicity against Wnt-independent human RKO cells assessed as cell viability after 24 hrs by fluorescence assay; type: functional, cell-based
HEK293 [4] = test: Cytotoxicity against HEK293 cells transfected with SuperTOPFlash reporter gene assessed as cell viability at 10 to 40 uM after 24 hrs by fluorescence assay; type: cell-based; conditions: human, hek293, 24 h
Method in brief: (§1)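 STF/293 cells seeded 3 × 10^4/well, grown 24 h, then exposed 24 h to compound diluted in medium (DMSO final below 0.1%). Cells washed, then given fluorescein diacetate 10 μg/mL in PBS for 1 h at 37 °C. Fluorescence read at ex 485/em 538 nm. Mean ± SE, n = 3.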

HEK293 [5] = test: Cytotoxicity against HEK293 cells assessed as cell viability after 24 hrs by fluorescence assay; type: cell-based; conditions: Homo sapiens, HEK293, 24 h
HEK293 [6] = test: Cytotoxicity against HEK293 cells transfected with SuperTOPFlash reporter gene assessed as cell viability at 2.5 to 10 uM after 24 hrs by fluorescence assay; type: cell-based; conditions: human, hek293, 24 h; method in brief: as §1
SW480 [7] = test: Effect on CK1alpha expression in human SW480 cells at 10 to 30 uM after 24 hrs by Western blot analysis; type: functional, cell-based
Method in brief: (§2)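 SW480 cells, 1 × 10^6 per 90 mm dish, treated 24 h after seeding for 24 h. Whole-cell lysates made in Triton/deoxycholate buffer with phosphatase and protease inhibitors; cytosolic and nuclear fractions prepared by NE-PER. Proteins run on 10% SDS-PAGE, blotted to PVDF, probed, detected by ECL. Bands normalized to β-actin or histone H1.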

[8] = target: Casein kinase I isoform alpha (Homo sapiens) (UniProt P48729); test: Effect on CK1alpha in human SW480 cells assessed as change in phosphorylation of beta-catenin at Ser45 at 10 to 30 uM after 24 hrs by Western blot analysis; type: cell-based; method in brief: as §2
Casein kinase I isoform alpha (Homo sapiens), sequence (P48729 2-337 limits assumed): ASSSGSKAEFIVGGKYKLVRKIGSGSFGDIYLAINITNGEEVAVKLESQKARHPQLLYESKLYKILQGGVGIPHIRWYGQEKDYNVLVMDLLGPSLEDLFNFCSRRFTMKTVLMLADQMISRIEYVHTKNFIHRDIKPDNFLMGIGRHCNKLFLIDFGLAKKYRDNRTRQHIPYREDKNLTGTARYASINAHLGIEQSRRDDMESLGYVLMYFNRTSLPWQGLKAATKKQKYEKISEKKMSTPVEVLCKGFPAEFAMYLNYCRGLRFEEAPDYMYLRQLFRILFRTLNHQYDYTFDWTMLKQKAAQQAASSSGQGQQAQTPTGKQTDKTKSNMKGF

[9] = target: T1, Glycogen synthase kinase-3 beta; test: Activation of GSK-3beta in human SW480 cells assessed as increase in phosphorylation of beta-catenin at Thr41 at 30 uM after 24 hrs by Western blot analysis in presence of CK1alpha siRNA; type: cell-based
Method in brief: (§3)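 SW480 cells, 5 × 10^4/well, grown 24 h, then transfected for 6 h with control or CK1α siRNA (10 pmol, Lipofectamine 2000). Compound then added in DMEM/10% FBS for 24 h. Whole-cell lysates Western blotted, normalized to β-actin.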
Target sequence in this assay (P49841 whole entry, looked up): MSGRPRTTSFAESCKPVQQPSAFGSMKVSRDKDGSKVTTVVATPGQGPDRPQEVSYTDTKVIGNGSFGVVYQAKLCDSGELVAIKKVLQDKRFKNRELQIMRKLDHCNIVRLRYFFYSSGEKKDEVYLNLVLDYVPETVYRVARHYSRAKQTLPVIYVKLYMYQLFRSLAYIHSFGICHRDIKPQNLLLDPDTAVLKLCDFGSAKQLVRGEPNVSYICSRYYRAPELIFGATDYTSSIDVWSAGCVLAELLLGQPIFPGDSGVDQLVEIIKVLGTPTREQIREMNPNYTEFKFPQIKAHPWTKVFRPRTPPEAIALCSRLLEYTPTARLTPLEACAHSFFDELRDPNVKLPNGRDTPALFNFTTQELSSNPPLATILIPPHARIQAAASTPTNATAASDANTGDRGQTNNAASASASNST

[10] = target: T1, Glycogen synthase kinase-3 beta; test: Inhibition of GSK-3beta phosphorylation at Ser9 in human SW480 cells at 30 uM after 24 hrs by Western blot analysis in presence of control and GSK-3beta siRNA; type: cell-based
Method in brief: (§4)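 SW480 cells, 1 × 10^5/well, grown 24 h, then transfected for 3 h with control or GSK3β siRNA (10 pmol, Lipofectamine 2000). Compound then added in DMEM/10% FBS for 24 h. Whole-cell lysates Western blotted, normalized to β-actin.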
Target sequence in this assay (P49841 whole entry, looked up): as above

HEK293 [11] = test: Cytotoxicity against HEK293 cells transfected with SuperTOPFlash reporter gene assessed as cell viability at 5 to 20 uM after 24 hrs by fluorescence assay; type: cell-based; conditions: human, hek293, 24 h; method in brief: as §1
[12] = target: T1, Glycogen synthase kinase-3 beta; test: Activation of GSK-3beta in human SW480 cells assessed as increase in phosphorylation of beta-catenin at Thr41 at 30 uM after 24 hrs by Western blot analysis in presence of control siRNA; type: cell-based; method in brief: as §4
Target sequence in this assay (P49841 whole entry, looked up): as above

[13] = Activation of GSK-3beta in zebrafish embryo assessed as suppression of Wnt/beta-catenin signaling pathway at 300 uM measured 10 to 24 hrs post fertilization by TOPdGFP reporter gene-based fluorescence microscopic analysis in presence of MO, p53 MO; conditions: Danio rerio
Method in brief: (§5)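 TOPdGFP transgenic zebrafish embryos injected at the one- or two-cell stage with 5 ng control or p53 morpholino. Exposed 10–24 hpf at 28.5 °C in E3 medium containing 300 μM compound. TOPdGFP in the midbrain tectum imaged by fluorescence microscopy; apoptotic cells detected by TUNEL kit.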

[14] = target: T1, Glycogen synthase kinase-3 beta; test: Activation of GSK-3beta in human SW480 cells assessed as increase in phosphorylation of beta-catenin at Ser37 at 10 to 30 uM after 24 hrs by Western blot analysis; type: cell-based; method in brief: as §2
Target sequence in this assay (P49841 whole entry, looked up): as above

[15] = target: T1, Glycogen synthase kinase-3 beta; test: Activation of GSK-3beta in human SW480 cells assessed as increase in phosphorylation of beta-catenin at Ser37 at 30 uM after 24 hrs by Western blot analysis in presence of GSK-3beta siRNA; type: cell-based; method in brief: as §4
Target sequence in this assay (P49841 whole entry, looked up): as above

Danio rerio [16] = species: Danio rerio; test: Activation of GSK-3beta in zebrafish embryo assessed as suppression of zic2a gene expression in midbrain tectum at 300 uM measured 4 to 24 hrs post fertilization by in situ hybridization method in presence of MO, p53 MO; type: tissue-based
[17] = target: T1, Glycogen synthase kinase-3 beta; test: Activation of GSK-3beta in human SW480 cells assessed as increase in phosphorylation of beta-catenin at Ser37 at 30 uM after 24 hrs by Western blot analysis in presence of control siRNA; type: cell-based; method in brief: as §4
Target sequence in this assay (P49841 whole entry, looked up): as above

[18] = target: T1, Glycogen synthase kinase-3 beta; test: Activation of GSK-3beta in human SW480 cells assessed as increase in phosphorylation of beta-catenin at Ser33 at 10 to 30 uM after 24 hrs by Western blot analysis; type: cell-based; method in brief: as §2
[19] = target: T1, Glycogen synthase kinase-3 beta; test: Activation of GSK-3beta in human SW480 cells assessed as increase in phosphorylation of beta-catenin at Thr41 at 30 uM after 24 hrs by Western blot analysis in presence of GSK-3beta siRNA; type: cell-based; method in brief: as §4
Danio rerio [20] = species: Danio rerio; test: Activation of GSK-3beta in zebrafish embryo assessed as reduction of pigment cells on tail at 300 uM measured 4 to 30 hrs post fertilization
[21] = target: T1, Glycogen synthase kinase-3 beta; test: Activation of GSK-3beta in human SW480 cells assessed as increase in phosphorylation of beta-catenin at Thr41 at 10 to 30 uM after 24 hrs by Western blot analysis; type: cell-based; method in brief: as §2
Danio rerio [22] = species: Danio rerio; test: Activation of GSK-3beta in zebrafish embryo assessed as suppression of mitf gene expression in neural crest cells at 300 uM measured 24 hrs post fertilization by in situ hybridization method in presence of MO, p53 MO; type: cell-based
SW480 [23] = test: Effect on GSK-3beta expression in human SW480 cells at 10 to 30 uM after 24 hrs by Western blot analysis; type: functional, cell-based; method in brief: as §2
Danio rerio [24] = species: Danio rerio; test: Activation of GSK-3beta in zebrafish embryo assessed as reduction of BIO-induced eyeless phenotype appearance at 100 uM measured 4 to 30 hrs post fertilization; parameters: scale not given: the % may be the effect or the level left
Method in brief: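 Zebrafish embryos exposed 4–30 hpf at 28.5 °C in E3 medium to BIO (0.5 μM) alone or BIO plus compound (100 μM), then examined under a stereomicroscope.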

[25] = target: T1, Glycogen synthase kinase-3 beta; test: Activation of GSK-3beta in human SW480 cells assessed as increase in phosphorylation of beta-catenin at Ser33 at 30 uM after 24 hrs by Western blot analysis in presence of control siRNA; type: cell-based; method in brief: as §4
[26] = target: T1, Glycogen synthase kinase-3 beta; test: Activation of GSK-3beta in human SW480 cells assessed as increase in phosphorylation of beta-catenin at Ser37 at 30 uM after 24 hrs by Western blot analysis in presence of CK1alpha siRNA; type: cell-based; method in brief: as §3
[27] = target: T1, Glycogen synthase kinase-3 beta; test: Activation of GSK-3beta in human SW480 cells assessed as increase in phosphorylation of beta-catenin at Ser33 at 30 uM after 24 hrs by Western blot analysis in presence of GSK-3beta siRNA; type: cell-based; method in brief: as §4
[28] = target: T1, Glycogen synthase kinase-3 beta; test: Activation of GSK-3beta in human SW480 cells assessed as downregulation of beta-catenin expression in nuclear fraction at 10 to 30 uM after 24 hrs by Western blot analysis; type: cell-based; method in brief: as §2
[29] = target: T1, Glycogen synthase kinase-3 beta; test: Activation of GSK-3beta in human SW480 cells assessed as increase in phosphorylation of beta-catenin at Ser33 at 30 uM after 24 hrs by Western blot analysis in presence of CK1alpha siRNA; type: cell-based; method in brief: as §3
[30] = target: T1, Glycogen synthase kinase-3 beta; test: Activation of GSK-3beta in human SW480 cells assessed as downregulation of beta-catenin expression in cytosolic fraction at 10 to 30 uM after 24 hrs by Western blot analysis; type: cell-based; method in brief: as §2
Danio rerio [31] = species: Danio rerio; test: Induction of apoptosis in zebrafish embryo at 300 uM measured 10 to 24 hrs post fertilization by TUNEL assay in presence of MO, p53 MO; type: organism-based; conditions: in vivo; method in brief: as §5
[32] = target: T1, Glycogen synthase kinase-3 beta; test: Inhibition of GSK-3beta phosphorylation at Ser9 in human SW480 cells at 30 uM after 24 hrs by Western blot analysis in presence of CK1alpha siRNA; type: cell-based; method in brief: as §3

Activity [1]: Dose-dependent effect | IC50 [1]: 11.6 µM
SMILES: O=c1ccc2nccc3c4ccc(O[C@@H]5O[C@H](CO)[C@@H](O)[C@H](O)[C@H]5O)cc4n1c23
IC50 (HCT-116): > 40 µM | IC50 (HEK-293T): > 40 µM | IC50 [2]: > 40 µM | IC50 (SW480 [3]): > 40 µM | IC50 (RKO): > 40 µM | Activity (HEK293 [4]): Non-toxic | IC50 (HEK293 [5]): 36.7 µM

Activity [1]: Dose-dependent effect | IC50 [1]: 3 µM
SMILES: CC(=O)O[C@@H]1C[C@H]2C(C)(C)C(=O)C=C[C@]2(C)[C@H]2CC[C@]3(C)C(=CC[C@H]3[C@H]3COC(=O)C3)[C@@]21C
IC50 (HCT-116): 24.4 µM | IC50 (HEK-293T): > 40 µM | IC50 [2]: 31.7 µM | IC50 (SW480 [3]): 11.2 µM | IC50 (RKO): 26.4 µM | Activity (HEK293 [6]): Non-toxic | IC50 (HEK293 [5]): 31.2 µM

Activity [8]: inactive | Activity [9]: Active | inhibition [10]: Active | Activity [12]: Active | Activity [13]: Active | Activity [14]: Active | Activity [15]: inactive | Activity [17]: Active | Activity [18]: Active | Activity [19]: inactive | Activity (Danio rerio [20]): Active | Activity [21]: Active | Activity [1]: Dose-dependent effect | IC50 [1]: 6.8 µM | Activity (Danio rerio [24]): 46% | Activity [25]: Active | Activity [26]: Active | Activity [27]: inactive | Activity [28]: Active | Activity [29]: Active | Activity [30]: Active | inhibition [32]: Active
SMILES: O=c1ccc2nccc3c4ccc(O)cc4n1c23
IC50 (HCT-116): 30 µM | Activity (SW480 [7]): inactive | Activity (HEK293 [11]): Non-toxic | IC50 (HEK-293T): > 40 µM | Activity (Danio rerio [16]): Active | Activity (Danio rerio [22]): Active | Activity (SW480 [23]): inactive | IC50 [2]: > 40 µM | IC50 (SW480 [3]): 17.4 µM | IC50 (RKO): > 40 µM | Activity (Danio rerio [31]): Non-toxic | IC50 (HEK293 [5]): 36.7 µM
